3 molecules from ChEMBL document CHEMBL5154742, “Thiosugar naphthalene diimide conjugates: G-quadruplex ligands with antiparasitic and anticancer activity” (Eur J Med Chem, 2022) can be followed below.

One data set concerns Trypanosoma brucei. In words: Antitrypanosomal activity against Trypanosoma brucei incubated for 72 hrs by alamar blue dye based fluorimetry analysis. In kind it is functional, organism-based. The essentials: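 Bloodstream-form T. brucei S16 (Lister 427, MiTat 1.2), 1×10^3 per well in HMI-9 with 20% hiFBS, exposed to increasing compound concentrations for 72 h at 37 °C, 5% CO2. Resazurin then added for 4 h, cells lysed with SDS, fluorescence read at ex 550/em 590 nm. IC50 from four-parameter logistic fit; three independent runs, each in triplicate.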
In general terms: Alamar Blue is a resazurin reagent that responds to reducing activity.

For a further data set, the system named is Leishmania major. In words: Antileishmanial activity against Leishmania major (MHOM/IL/80/Friedlin) promastigotes assessed as reduction in parasite growth incubated for 72 hrs by MTT assay. In kind it is functional, organism-based. The procedure, abridged: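 L. major Friedlin promastigotes, 1×10^6/mL in modified RPMI-1640 with 10% hiFBS, exposed to increasing compound concentrations for 72 h at 28 °C; proliferation read by MTT; IC50 from four-parameter logistic fit versus untreated controls.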

For the next data set, the system named is HT-29. In words: Cytotoxicity against human HT-29 cells assessed as reduction in cell viability incubated for 48 hrs by MTT assay. Type of data set: functional, cell-based. Conditions: HT-29, 48 h. The procedure, abridged:
(§1)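 MTT assay: 5×10^3 cells per well in DMEM with 10% hiFBS (4.5 g/L glucose for HT-29, 1 g/L for MRC-5), exposed to increasing compound concentrations for 48 h at 37 °C. MTT added for 4 h, formazan dissolved in DMSO, absorbance read at 575 nm. IC50 from four-parameter logistic fit.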
For orientation: Tetrazolium dyes change colour on reduction, which living cells bring about.

Data set [1] can be described thus: Cytotoxicity against human MRC5 cells assessed as reduction in cell viability incubated for 48 hrs by MTT assay. In kind it is toxicity, cell-based. The procedure, abridged: as §1
A short description of data set [2]: Selectivity index, ratio of IC50 for human MRC5 cells to IC50 for human HT-29 cells. Type of data set: toxicity. To be noted: MRC5 cells versus HT-29 cells, read-out: Selectivity Index. The procedure, abridged:
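Selectivity index: MRC-5 IC50 divided by HT-29 IC50.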

The nature of data set [3]: Selectivity index, ratio of IC50 for cytotoxicity against human MRC5 cells to IC50 for antileishmanial activity against Leishmania major (MHOM/IL/80/Friedlin) promastigotes. To be noted: read-out: Selectivity Index. In kind it is toxicity, cell-based. The essentials: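 Selectivity index: MRC-5 IC50 divided by L. major promastigote IC50.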
The nature of data set [4]: Selectivity index, ratio of IC50 for cytotoxicity against human MRC5 cells to IC50 for antitrypanosomal activity against Trypanosoma brucei. In kind it is toxicity, cell-based. Conditions: MRC5 cells versus Trypanosoma brucei, read-out: Selectivity Index. The procedure, abridged: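 Selectivity index: MRC-5 IC50 divided by T. brucei IC50.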
In data set [5] the test system is Quadruplex DNA. The data set can be described thus: Binding affinity to human G-quadruplex telomeric DNA F21T (5'-duplex GGG TTAGGG TTAGGG TTAGGG-3') assessed as change in melting temperature at 1 uM incubated for 5 min by FRET assay. In kind it is nucleic-acid assay. The procedure, abridged:
(§2)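 Fluorescently labelled oligonucleotide annealed (95 °C, 5 min) in 10 mM lithium cacodylate/90 mM LiCl, pH 7.2; 0.2 μM final, with or without ligand. Held 5 min at 25 °C, then heated 0.5 °C/min to 95 °C. Tm taken at normalized signal 0.5; ΔTm = Tm with ligand minus Tm without. Tested in duplicate.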

Data set [6] can be described thus: Drug uptake in Trypanosoma brucei at 10 uM incubated for 2 hrs by fluorescence based multiplate reader method. Type of data set: ADME.
Data set [7] has as its system Quadruplex DNA. The data set can be described thus: Binding affinity to human G-quadruplex telomeric DNA F21T (5'-duplex GGG TTAGGG TTAGGG TTAGGG-3') assessed as change in melting temperature at 2 uM incubated for 5 min by FRET assay. Type of data set: nucleic-acid assay. The essentials: as §2
Data set [8] relates to Quadruplex DNA. In words: Binding affinity to human G-quadruplex telomeric DNA F21T (5'-duplex GGG TTAGGG TTAGGG TTAGGG-3') assessed as change in melting temperature at 5 uM incubated for 5 min by FRET assay. In kind it is nucleic-acid assay. The procedure, abridged:
as §2

The nature of data set [9]: Drug localization in nucleus of human HT-29 cells at 25 uM incubated for 30 to 120 mins by DAPI staining based fluorescence microscopic analysis. In kind it is ADME, subcellular. To be noted: ht-29, 25 µM, time 30-120 min. The procedure, abridged:
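HT-29 cells grown 24 h on coverslips in FBS-free medium, then exposed to 25 μM compound for 30 or 120 min at 37 °C. Mounted in DAPI medium and imaged by widefield fluorescence microscopy; compound emission collected at 578–610 nm, DAPI at 437–474 nm.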

Data set [10] in a line: Drug localization in nucleus of Trypanosoma brucei at 5 uM incubated for 30 to 120 mins by DAPI staining based fluorescence microscopic analysis. Type of data set: ADME, subcellular. To be noted: time 30-120 min. The essentials:
(§3)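 T. brucei at 1×10^7/mL exposed to 5 μM compound in FBS-free medium for 30 and 120 min at 37 °C; fixed in cold 4% paraformaldehyde, DAPI-stained and imaged by widefield microscopy. Compound excited with the 542–566 filter and emission collected at 578–610 nm.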

Data set [11] relates to Quadruplex DNA. The data set can be described thus: Binding affinity to parallel G-quadruplex DNA TGGGGT TGGGGT TGGGGT TGGGGT (unknown origin) by mass spectrometric analysis. In kind it is nucleic-acid assay. The essentials:
(§4)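 Native ESI-FTICR MS in negative ion mode under soft conditions, in 100 mM ammonium acetate; DNA at 5 μM with ligand at 10 μM.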

The subject of data set [12] is Quadruplex DNA. The data set can be described thus: Binding affinity to human G-quadruplex telomeric DNA F21T (5'-duplex GGG TTAGGG TTAGGG TTAGGG-3') by mass spectrometric analysis. Type of data set: nucleic-acid assay. The essentials:
as §4

The nature of data set [13]: Drug uptake in human HT-29 cells at 10 uM incubated for 2 hrs by fluorescence based multiplate reader method. To be noted: ht-29, 2 h. Type of data set: ADME, cell-based. The essentials:
(§5)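 225,000 trypsinized cells incubated with 10 μM compound in 0.75 mL medium for 2 h at 37 °C; washed three times with PBS, lysed in 3% SDS and sonicated. NDI fluorescence read at ex 485/em 535 nm, quantified against a calibration curve in cell lysate and normalized to BCA protein. Reported as % of compound added.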

Data set [14] can be described thus: Drug uptake in human MRC5 cells at 10 uM incubated for 2 hrs by fluorescence based multiplate reader method. Type of data set: ADME, cell-based. To be noted: mrc5, 2 h. The essentials:
as §5

Data set [15] is described as follows: Drug localization in cytoplasm of Trypanosoma brucei at 5 uM incubated for 30 to 120 mins by DAPI staining based fluorescence microscopic analysis. In kind it is ADME, subcellular. Conditions: time 30-120 min. The procedure, abridged: as §3

A word on the IC50: it is the concentration that gives 50% inhibition. One may read the ΔTm as the change in melting temperature against a reference sample.

The structures appear in SMILES notation. Calls of active or inactive are those of the source. The calls are words filed in the database; no cut-off is given here.

As for `O=C1c2ccc3c4c(c(NCc5cn(CCO[C@@H]6O[C@H](CO)[C@H](O)[C@H](O)[C@H]6O)nn5)cc(c24)C(=O)N1CCN1CCOCC1)C(=O)N(CCN1CCOCC1)C3=O`, the IC50 in the data set with Trypanosoma brucei stood at 0.15 µM; in the data set with Leishmania major, 27.5 µM; in the data set with HT-29 it was 3.6 µM. For the same molecule, the concentration for half-maximal inhibition (IC50) at 48 h in [1] is 10.4 µM. In addition, the selectivity ratio in data set [2] stood at 2.9; in data set [3] it was 0.38; in data set [4] it was 69.3. The ΔTm came out at 1 °C with Quadruplex DNA [5] and 5 °C in the data set with Quadruplex DNA [7]. For the same molecule, the Drug uptake in data set [6] came out at 5.4%.

On to `O=C1c2ccc3c4c(c(NCc5cn(CCS[C@@H]6O[C@H](CO)[C@H](O)[C@H](O)[C@H]6O)nn5)cc(c24)C(=O)N1CCN1CCOCC1)C(=O)N(CCN1CCOCC1)C3=O`, for which the IC50 in the data set on Trypanosoma brucei is 0.85 µM; in the data set on Leishmania major, 30 µM; with HT-29, 26.5 µM. In addition, the IC50 at 48 h in [1] was 23.5 µM. The selectivity ratio is 0.9 in data set [2], 0.8 in [3] and 27.6 in data set [4]. The thermal shift (ΔTm) came out at 1 °C in the data set with Quadruplex DNA [5] and 5 °C in the data set on Quadruplex DNA [8]. The same molecule returned a Drug uptake in [6] of 6.8%.

Consider `CN(C)CCCN1C(=O)c2ccc3c4c(c(NCc5cn(CCS[C@@H]6O[C@H](CO)[C@@H](O[C@H]7O[C@H](CO)[C@@H](O)[C@H](O)[C@H]7O)[C@H](O)[C@H]6O)nn5)cc(c24)C1=O)C(=O)N(CCCN(C)C)C3=O`, for which the Drug uptake result in data set [9] was “Active”; in data set [10], “Active”; in data set [13], 23.1%; in data set [14], 20.7%; in data set [6], 4.3%; in data set [15], “Active”. The half-inhibitory concentration (IC50) in the data set on Trypanosoma brucei is 0.06 µM; in the data set with Leishmania major, 0.51 µM; in the data set on HT-29 it was 0.3 µM. The concentration for half-maximal inhibition (IC50) at 48 h in data set [1] is 2.94 µM. For the same molecule, the selectivity ratio in data set [2] came to 9.8; in data set [3], 5.7; in data set [4] it was 49. The shift in melting temperature (ΔTm) in the data set on Quadruplex DNA [5] was found to be 10 °C. Moreover, the result in the data set on Quadruplex DNA [11] and in the data set on Quadruplex DNA [12] was Active.
